Screening data (PubChem BioAssay)
Only some compounds are listed: those with a hit (about 3.3% of all), similar ones and a draw of the others.
AHR act: activators of human aryl hydrocarbon receptor; 320,000 tested, 2.5% active; AID 2796; AHR-responsive luciferase reporter cells, luminescence; P35869; activation, % at 5 µM; in the data active means activation above about 47%;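 further: 0% = vehicle wells and 100% = reference agonist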
Target sequence (P35869 whole entry, looked up): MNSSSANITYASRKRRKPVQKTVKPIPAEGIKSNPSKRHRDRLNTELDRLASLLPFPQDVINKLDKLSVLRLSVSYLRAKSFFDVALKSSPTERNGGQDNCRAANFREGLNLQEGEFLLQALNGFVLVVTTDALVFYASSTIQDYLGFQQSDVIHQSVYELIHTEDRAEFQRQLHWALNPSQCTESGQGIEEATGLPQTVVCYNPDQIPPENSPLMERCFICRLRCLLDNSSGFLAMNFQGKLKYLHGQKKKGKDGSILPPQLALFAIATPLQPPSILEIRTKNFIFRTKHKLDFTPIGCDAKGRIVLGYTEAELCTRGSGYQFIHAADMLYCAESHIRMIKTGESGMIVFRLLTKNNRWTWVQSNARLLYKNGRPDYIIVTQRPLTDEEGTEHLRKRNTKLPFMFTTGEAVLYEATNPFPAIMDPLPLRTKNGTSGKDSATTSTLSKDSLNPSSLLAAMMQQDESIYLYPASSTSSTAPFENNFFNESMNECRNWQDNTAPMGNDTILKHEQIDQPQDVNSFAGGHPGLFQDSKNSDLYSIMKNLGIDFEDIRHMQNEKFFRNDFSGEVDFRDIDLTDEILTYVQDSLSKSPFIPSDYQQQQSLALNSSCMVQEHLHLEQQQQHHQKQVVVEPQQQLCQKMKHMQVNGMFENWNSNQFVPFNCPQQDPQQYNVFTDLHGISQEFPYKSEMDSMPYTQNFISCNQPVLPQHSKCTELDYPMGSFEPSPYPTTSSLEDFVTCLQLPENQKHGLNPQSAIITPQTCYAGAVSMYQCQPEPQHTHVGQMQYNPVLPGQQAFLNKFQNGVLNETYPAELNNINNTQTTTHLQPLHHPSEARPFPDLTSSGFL
ABCB6 inh MLPCN: inhibitors of human ABC transporter ABCB6; Q9NP58; K562-ABCB6 porphyrin accumulation, flow cytometry, 1 h; active compounds read low; fluorescence ratio to DMSO, % at 10 µM; 360,000 tested, 0.19% active; AID 602162;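 active means fluorescence ratio to DMSO below 75%, the collection mean minus 3 SD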;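 further: signal is porphyrin accumulated inside mitochondria; 100% equals median channel fluorescence of DMSO control wells; lower ratio means ABCB6 inhibition with less porphyrin fluorescence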
STAT3 activator: activators of IL-6 induced STAT3 signaling; U3A cells, IL-6 STAT3-luciferase reporter, luminescence; 100% = signal with IL-6 EC80 alone; activation (% of control), % at 5.6 µM; 190,000 tested, 0.91% active;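 active means activation above the screen-wide mean of compound activation plus 3 SD, cut at about 130% in these data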;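 further: 0% = background luminescence of wells with medium and substrate only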
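Test system: STAT3-luciferase reporter U3A cells; Detection: reporter luminescence signal; Times: 1 h compound pre-exposure, 6 h IL-6 stimulation, 37 °C; Benchmarks: IL-6-only high control; Also added: IL-6 stimulus at 33 ng/mL final.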
FXN GAA850 act: increases GAA850 frataxin promoter reporter activity; HEK293 lucGAA850 FXN promoter luciferase reporter, 24 h; percent of 10 µM SAHA response; 360,000 tested, 0.56% active; activation, % at 6 µM;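 active means activation above the average of all compounds screened plus 3 SD, cutoff fixed separately per campaign, cut at about 7.5% in these data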;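 further: 0% = DMSO wells and 100% = 10 µM SAHA wells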
ABCB6 blocker 1: blocks the human ABCB6 transporter; shares compounds with ABCB6 inh MLPCN; K562-ABCB6 porphyrin accumulation, flow cytometry, 1 h; active compounds read low; ratio response (% of DMSO), % at 10 µM; 700 tested, under 10 active; AID 602430;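 active means repeat-averaged ratio response below 75% of DMSO, the collection mean minus 3 SD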;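 further: median porphyrin fluorescence at 575 nm with 488 nm excitation from mitochondria; lower ratio means less porphyrin signal so ABCB6 inhibition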
The depositor's hits bear a star; nt = not tested or not shown.

SMILES | AHR act | ABCB6 inh MLPCN | STAT3 activator | FXN GAA850 act | ABCB6 blocker 1
Cc1ccc2cc(CN(CCCO)S(=O)(=O)c3cccc4nsnc34)c(=O)[nH]c2c1 | 3 | 90 | 103 | 3 | nt
O=C(Nc1ccc(Cl)cc1)c1ccc2c(c1)OCO2 | -3 | 98 | 77 | -1 | nt
CC1C(=NO)C(C)C(c2ccc(N(C)C)cc2)NC1c1ccc(N(C)C)cc1 (stereo not drawn) | 1 | 101 | 114 | 0 | nt
Cc1cccc(/C=C/c2nc3ccccc3c(=O)[nH]2)c1 | -4 | 103 | 68 | -2 | nt
COc1cccc(C2CC(c3cccs3)=NN2C(=O)CSc2nc3ccccc3o2)c1OC (stereo not drawn) | 12 | 70* | 105 | 2 | 97
O=C(c1cccs1)N1CCC(c2nc3c(nnn3Cc3ccccc3Cl)c(=O)[nH]2)CC1 | 0 | 99 | nt | 1 | 100
CC(C)(C)c1ccc(CC(=O)N2CCC2(C)C(=O)NS(=O)(=O)c2cccc(F)c2)cc1 (stereo not drawn) | nt | 98 | nt | 0 | 102
COc1cc(C(=O)N2CCCCC2c2cc(C(=O)NC(C)C)no2)cc(OC)c1C (stereo not drawn) | nt | 94 | nt | -1 | nt
COc1ccc(N(CC(=O)NCCc2ccccc2)C(=O)c2csnn2)cc1OC | 0 | 100 | nt | 2 | nt
Cc1cccc(OCCSc2nc3ncnc(N)c3[nH]2)c1 | 4 | 71* | 104 | 4 | 102
Clc1ccc(CNc2nc(N3CCOCC3)nc(N3CCOCC3)n2)cc1 | 9 | 11* | 93 | -1 | 97
CCOc1ccc(NC(=S)NCCCn2ccnc2)cc1 | 1 | 100 | 110 | 0 | nt
Oc1cccc2ccc(/C=C/c3ccccc3Cl)nc12 | 15 | 103 | nt | -1 | nt
CCOC(=O)C1(C(F)(F)F)N=C(C(F)(F)F)Nc2ccc(F)cc21 (stereo not drawn) | 8 | 59* | 98 | 0 | 103
CC[C@@H](C)C(NC(=O)OC(C)(C)C)c1cn([C@@H](CCC(=O)OC(C)(C)C)C(=O)N2CCN(C(=O)OC(C)(C)C)CC2)nn1 (stereo partly drawn) | 1 | 99 | nt | 0 | nt
COc1cccc(C2c3[nH]c4ccccc4c3CCN2Cc2cnn(C)c2)c1 (stereo not drawn) | 10 | 87 | nt | -1 | nt
O=C1N(CCCN2C(=O)C3(OCCO3)c3ccccc32)c2ccccc2C12OCCO2 | 30 | 68* | 90 | -1 | 103
COc1ccccc1C(=O)Nc1cc(-c2ccc(C)cc2)no1 | 33 | 69* | nt | 4 | 97
CCCN(CCC)Cc1c(C(=O)N/N=C/c2cccs2)nnn1-c1nonc1N | 0 | 101 | nt | -1 | nt
COC(=O)c1cc(S(=O)(=O)N2CCN(c3ccc(F)cc3)CC2)c[nH]1 | 1 | 46* | nt | -2 | 99
Cc1ccc(-c2nc3s/c(=C\c4ccco4)c(=O)n3n2)cc1 | 17 | 70* | 120 | 4 | 103
Cc1cnc(C(=O)OCc2ccc(Br)cc2)cn1 | 0 | 73* | nt | 1 | 104
O=C1c2ccccc2C(=O)N1CCc1csc(-c2cccc(F)c2)n1 | -11 | 72* | 82 | 4 | 98
Cc1cc(C)n2nc(CNS(=O)(=O)c3ccc(CC(C)C)cc3)nc2n1 | -1 | 115 | nt | 0 | nt
O=C(NCc1cccs1)c1nc2c(nnn2Cc2ccccc2Cl)c(=O)[nH]1 | -6 | 70* | 72 | -14 | 97
Cc1cc(C)n2nc(CC(=O)NNC(=O)COc3ccccc3)nc2n1 | 0 | 100 | nt | -1 | nt
COCc1cc(C)nc(SCC(=O)N2CCC(C)CC2)c1C#N | -1 | 58* | 96 | 0 | 102
CCOCCCNC(=O)CCc1nnc2ccc(N3CCCCC3)nn12 | 1 | 98 | nt | -1 | 100
